PubChem BioAssay AID463073 (The Scripps Research Institute Molecular Screening Center, 2010)
Screen size: about 2,000 compounds; about 10 (0.5%) were called active.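 How the source made its calls: active means inhibition above 30%; inactive means the rest.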 The sample as a whole holds a higher share of actives than the screen did.

Each compound was assayed against Protein-arginine deiminase type-4 (Homo sapiens) (UniProt Q9UM07) (assay: blockers of protein arginine deiminase 4 – biochemical, fluorescence polarization, primary screen (AID 463073;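 further: 0% = PAD4 with DMSO and 100% = wells lacking PAD4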)). Conditions: recombinant PAD4, RFA probe fluorescence polarization; at 5 µM; stronger effect = higher value.
Sequence of Protein-arginine deiminase type-4 (Homo sapiens) (Q9UM07 whole entry, looked up): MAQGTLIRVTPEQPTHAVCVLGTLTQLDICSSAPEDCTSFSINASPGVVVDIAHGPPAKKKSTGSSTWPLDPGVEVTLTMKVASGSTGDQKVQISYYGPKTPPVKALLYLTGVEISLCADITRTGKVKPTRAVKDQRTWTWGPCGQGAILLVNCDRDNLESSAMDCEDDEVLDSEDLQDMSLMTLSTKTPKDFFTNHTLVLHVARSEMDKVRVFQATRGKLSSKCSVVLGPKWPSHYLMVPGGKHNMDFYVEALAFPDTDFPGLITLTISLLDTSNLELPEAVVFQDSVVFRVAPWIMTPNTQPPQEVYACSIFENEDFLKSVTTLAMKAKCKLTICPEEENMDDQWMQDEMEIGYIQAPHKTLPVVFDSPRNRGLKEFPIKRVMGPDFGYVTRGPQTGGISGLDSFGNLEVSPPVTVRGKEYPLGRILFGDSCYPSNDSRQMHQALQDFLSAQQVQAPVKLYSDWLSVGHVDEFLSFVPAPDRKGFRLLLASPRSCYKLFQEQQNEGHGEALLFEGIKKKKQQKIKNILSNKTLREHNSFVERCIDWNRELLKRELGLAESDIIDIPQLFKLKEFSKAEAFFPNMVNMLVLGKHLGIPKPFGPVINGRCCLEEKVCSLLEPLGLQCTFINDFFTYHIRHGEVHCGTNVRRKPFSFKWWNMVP
Procedure, shortened: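 Material – recombinant PAD4 · Amount – PAD4 at 2 µM in dispensed buffer, before additions · Medium – Ca2+-containing HEPES pH 7.6, TCEP · Doses – one dose, 5 µM final · Schedule – 30 min 25 °C preincubation, 5 h 37 °C labeling · Measured by – FP, ex 525 nm, em 598 nm · Benchmarks – wells lacking PAD4 as full-inhibition control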
For `C[C@H]1CCCC(=O)CCC/C=C/c2cc(O)cc(O)c2C(=O)O1`, the inhibition was 0.58% (inactive). With `O=Cc1cn(Cc2ccc(F)cc2)c2ccccc12` the inhibition was 0.18% (inactive). For `CC1CCC[C@H](O)CCCCCc2cc(O)cc(O)c2C(=O)O1` (stereo not given in full), the inhibition was 2.98% (inactive). `O=C1C(=O)c2ccccc2-c2ccccc21` was tested, and the inhibition was 94.3% (active). `C[C@]12CCC(=O)C=C1CC[C@@H]1[C@@H]2C(=O)C[C@]2(C)C(=O)CC[C@@H]12` was tested, and the inhibition was 3.91% (inactive). In the case of `CN1C2CCC1CC(OC(=O)CCN1CCCC1)C2` (stereo not given), the inhibition is reported as 0.67% (inactive). With `COc1ccc(Cc2nccc3cc(OC)c(OC)cc23)cc1OC` the inhibition was 74.4% (active). `O=C1C=Cc2ccccc2C1=O` was tested, and the inhibition was 6.7% (inactive). In the case of `CC(C)[C@@]1(NC(=O)[C@@H]2C[C@@H]3c4cccc5[nH]cc(c45)C[C@H]3N(C)C2)O[C@@]2(O)[C@@H]3CCCN3C(=O)[C@H](Cc3ccccc3)N2C1=O`, the inhibition is reported as 4.69% (inactive). `C[C@H]1CC[C@@]2(C)[C@@H](CC[C@@H]3[C@@H]2CC[C@]2(C)[C@@H](O)CC[C@@H]32)C1` was tested, and the inhibition was 5.74% (inactive).
